Experimental findings from ChEMBL document CHEMBL1143909, “Novel cholesterol biosynthesis inhibitors targeting human lanosterol 14alpha-demethylase (CYP51)” (Bioorg Med Chem, 2008) are described below.

The term Kd denotes the constant that tells how readily two partners part at equilibrium. A lower Kd goes with a tighter complex.

The target of assay [1] is T1, Lanosterol 14-alpha demethylase (Homo sapiens, UniProt Q16850).
T1 sequence (Q16850 whole entry): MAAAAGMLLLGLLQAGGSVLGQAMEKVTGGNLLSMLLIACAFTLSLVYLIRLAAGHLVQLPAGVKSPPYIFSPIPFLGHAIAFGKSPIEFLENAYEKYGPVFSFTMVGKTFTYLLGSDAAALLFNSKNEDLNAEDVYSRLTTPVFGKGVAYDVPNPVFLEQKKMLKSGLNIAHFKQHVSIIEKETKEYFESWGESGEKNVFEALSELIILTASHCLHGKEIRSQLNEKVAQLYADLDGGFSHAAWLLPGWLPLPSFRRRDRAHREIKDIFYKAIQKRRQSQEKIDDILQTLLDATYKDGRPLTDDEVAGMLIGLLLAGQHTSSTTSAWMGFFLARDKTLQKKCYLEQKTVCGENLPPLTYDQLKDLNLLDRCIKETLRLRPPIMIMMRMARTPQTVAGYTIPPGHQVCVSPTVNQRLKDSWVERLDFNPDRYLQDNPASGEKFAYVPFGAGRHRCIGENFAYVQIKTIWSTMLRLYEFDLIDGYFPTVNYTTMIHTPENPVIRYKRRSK
The assay can be described thus: Binding affinity to human His-tagged CYP51 expressed in Escherichia coli. In short, it runs like this:
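Purified His-tagged human CYP51 titrated with inhibitor at room temperature in 50 mM phosphate, 100 mM NaCl, 0.1 mM EDTA, 10% glycerol. Difference spectra recorded 350-500 nm; A412–A432 plotted against inhibitor concentration. Enzyme 0.5 or 2 µM, titration ranges 0.25-400 µM depending on compound. Apparent Kd from hyperbolic nonlinear fit of free inhibitor; three repeats per compound.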

For a further assay, the system named is HepG2. Put plainly: Ex vivo inhibition of CYP51 mediated cholesterol biosynthesis in human HepG2 cells assessed as increase in lanosterol accumulation at 10 uM relative to control.
Assay [2] has as its target T2, Delta(14)-sterol reductase TM7SF2 (Homo sapiens) (UniProt O76062).
T2 sequence (whole entry): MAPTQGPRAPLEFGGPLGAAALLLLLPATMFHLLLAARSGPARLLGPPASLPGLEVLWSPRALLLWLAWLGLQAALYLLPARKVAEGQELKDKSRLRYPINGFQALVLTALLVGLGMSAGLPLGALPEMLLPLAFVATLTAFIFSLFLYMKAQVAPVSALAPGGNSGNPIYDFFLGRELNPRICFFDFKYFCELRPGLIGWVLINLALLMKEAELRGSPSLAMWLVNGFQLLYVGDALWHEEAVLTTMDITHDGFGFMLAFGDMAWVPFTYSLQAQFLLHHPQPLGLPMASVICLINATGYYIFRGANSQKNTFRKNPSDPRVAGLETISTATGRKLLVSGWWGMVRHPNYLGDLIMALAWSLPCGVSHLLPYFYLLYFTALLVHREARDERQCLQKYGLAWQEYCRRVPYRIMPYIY
Put plainly: Inhibition of Delta-(14)-sterol reductase in human HepG2 cells assessed as accumulation of FF-MAS. The format is cell-based. The method in brief: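 HepG2 cells grown 24 h at 37 °C, 5% CO2 in DMEM high with 5% calf serum, then 10 µM compound for 24 h. Fresh medium with [3H]acetate (40 µCi/ml) for 4 h. Sterols extracted from homogenate with ergosterol internal standard, separated by reversed-phase HPLC (100% acetonitrile, 40 °C) with radioactivity detection. Read as ratios to untreated cells: two experiments × two replicas, mean of 8 ratios ± SD.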

Structures are written as SMILES. The source made the active and inactive calls. No cut-off for these calls is given here.

`Br.CCCN(CCc1ccc(F)c(F)c1)CC(O)c1cccnc1` (centres undefined) yielded a Kd in assay [1] of 27 µM. In the assay on HepG2, the Activity stood at 1.9.
Consider `CC(=O)N1CCN(c2ccc(OC[C@H]3CO[C@](Cn4ccnc4)(c4ccc(Cl)cc4Cl)O3)cc2)CC1` [KETOCONAZOLE], for which the Kd in assay [1] was 0.11 µM.
On to `Br.CCCN(CCc1ccc(OC)c(OC)c1)CC(O)c1cccnc1` (centres undefined), for which, in assay [1], the affinity, expressed as Kd, was 29.2 µM. Moreover, the Activity in the assay with HepG2 is given as 1.8.
Regarding `CCCN(CCc1cccnc1)CCc1cccc(F)c1`, in assay [2], the result was Active.
`Br.CCCN(CCc1ccc(Cl)c(Cl)c1)CC(O)c1cc(C)ccn1` (centres undefined) gave a Kd in assay [1] above 1000 µM. Besides, the Activity in the assay with HepG2 worked out at 1.2.
`Br.CCCN(CCc1cccnc1)CC(O)c1cccnc1` (centres undefined): the Kd in assay [1] is 260 µM. The Activity in the assay with HepG2 was determined as 1.
`Br.CCCN(CCc1ccc(Cl)c(Cl)c1)CC(O)c1cccnc1` (centres undefined) registered a Kd in assay [1] of 0.4 µM. In addition, the Activity in the assay with HepG2 came out at 6.
Regarding `Br.CCCN(CCc1ccc2ccccc2c1)CC(O)c1cccnc1` (centres undefined), the Kd in assay [1] was determined as 0.34 µM. Besides, in the assay on HepG2, the Activity is on record as 5.
